These results are taken from ChEMBL document CHEMBL1121975, “Effect of N,N'-diethyl-1,2-bis(2,6-dichloro-4-hydroxyphenyl)ethylenediamines on the 7,12-dimethylbenz[a]anthracene-induced mammary carcinoma of the rat” (1982).

Structures are written as SMILES.

In assay [1] the target is Estrogen receptor (Bos taurus) (UniProt Q9XSB5+P49884). The experiment in a line: Displacement of [3H]- estradiol from calf uterine estrogen receptor. Type of assay: protein assay. An outline of the steps: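 Competitive binding with calf uterine cytosol as the estrogen receptor source, [3H]estradiol as tracer, and dextran-charcoal separation. RBA = (molar concentration of E2 / molar concentration of inhibitor needed to reduce bound [3H]E2 by 50%) × 100, with 17β-estradiol = 100.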
(In a radioligand displacement assay an active substance lowers the binding of a labelled ligand.)

Assay [2] deals with Rattus norvegicus. The assay is described as follows: Change in body weight in rats after 7 days at 6 mg/kg dose. The format is functional.
The test system of assay [3] is Rattus norvegicus. The experiment in a line: Tumour number in DMBA-induced mammary carcinoma in rats at 2 mg/kg dose. Type of assay: functional. In a few lines:
(§1)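 Sprague-Dawley rats bearing DMBA-induced mammary tumours, randomized in groups of 10 between days 35 and 70 after induction. Dosing was sc in olive oil at 2 or 6 mg/kg: a single dose daily Monday–Thursday and a double dose Friday, for 4 weeks. Tumour number was taken at test start. Complete remission = not palpable; partial = ≤50% of initial size; static = 51-150% of initial size.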

Assay [4] relates to Rattus norvegicus. The experiment in a line: Progression of DMBA-induced mammary carcinoma in rats at 6 mg/kg dose. The format is functional. In a few lines:
as §1

Assay [5] is filed under the species Rattus norvegicus. The assay is described as follows: (§2) Unchanged total tumor area (51-150%) in DMBA-induced mammary carcinoma in rats. The format is functional. In a few lines:
as §1

Assay [6] deals with Rattus norvegicus. The assay is described as follows: Complete remission of DMBA-induced mammary carcinoma in rats at 2 mg/kg dose. Type of assay: functional. An outline of the steps:
as §1

The species named for assay [7] is Rattus norvegicus. The assay is described as follows: (§3) Increased total tumor area (>150%) in DMBA-induced mammary carcinoma in rats. The format is functional. An outline of the steps: as §1
For assay [8], the species on record is Rattus norvegicus. The experiment in a line: (§4) Partial remission of DMBA-induced mammary carcinoma in rats. Type of assay: functional. In a few lines: as §1
Assay [9] relates to Rattus norvegicus. The assay is described as follows: Tumour number in DMBA-induced mammary carcinoma in rats at 6 mg/kg dose. The format is functional. An outline of the steps: as §1
For assay [10], the species on record is Rattus norvegicus. The assay is described as §3. The format is functional. An outline of the steps:
as §1
The source holds these as a separate data set.

The subject of assay [11] is Rattus norvegicus. The experiment in a line: Change in body weight in rats after 7 days at 2 mg/kg dose. Type of assay: functional.
Assay [12] deals with Rattus norvegicus. The assay is described as follows: Complete remission of DMBA-induced mammary carcinoma in rats at 6 mg/kg dose. The format is functional. In a few lines: as §1
For assay [13], the species on record is Rattus norvegicus. Described as §4. Type of assay: functional. In a few lines:
as §1
This is another data set of the same source.

The test system of assay [14] is Rattus norvegicus. The experiment in a line: Progression of DMBA-induced mammary carcinoma in rats at 2 mg/kg dose. The format is functional. An outline of the steps:
as §1

The species entered for assay [15] is Rattus norvegicus. Described as §2. Type of assay: functional. An outline of the steps:
as §1
This is another data set of the same source.

Assay [16] is filed under the species Rattus norvegicus. The assay is described as §3. Type of assay: functional. An outline of the steps: as §1
This is another data set of the same source.

As for `CCCNC(c1c(Cl)cc(O)cc1Cl)C(NCCC)c1c(Cl)cc(O)cc1Cl` (racemic), in assay [1], the relative binding affinity (RBA) was determined as 1.

`CCCNC(c1c(Cl)cc(O)cc1Cl)C(NCCC)c1c(Cl)cc(O)cc1Cl` (stereo in doubt) came in with a relative binding affinity (RBA) in [1] of 8.2.

In [1], `CNC(c1c(Cl)cc(O)cc1Cl)C(NC)c1c(Cl)cc(O)cc1Cl` (racemic) showed a relative binding affinity (RBA) of 1.3.

Consider `CCNC(c1c(Cl)cc(O)cc1Cl)C(NCC)c1c(Cl)cc(O)cc1Cl` (stereo in doubt) [listing 1 of 2 here], for which the “Change of body weight” value with Rattus norvegicus [2] is given as -4%; with Rattus norvegicus [11] it was -6%. In addition, the “Change of tumor area” value in the assay on Rattus norvegicus [2] is -74%; with Rattus norvegicus [11], 29%. The figures for the No. of tumors in the assay on Rattus norvegicus [3] and with Rattus norvegicus [9] were 35 and 26, respectively. In addition, the New tumors in the assay on Rattus norvegicus [4] is reported as 6; in the assay on Rattus norvegicus [14], 7. Besides, the Static tumors in the assay filed under Rattus norvegicus [5] was determined as 10%; in the assay listed under Rattus norvegicus [15], 16%. For the same molecule, the Complete remission with Rattus norvegicus [6] was determined as 50%; in the assay on Rattus norvegicus [12], 28%. Moreover, the values for the Progressed tumors in the assay filed under Rattus norvegicus [7] and in the assay listed under Rattus norvegicus [10] were 3% and 26%, respectively. The results for the Partial remission in the assay filed under Rattus norvegicus [8] and in the assay listed under Rattus norvegicus [13] were 53% and 14%, respectively.

Turning to `CCNC(c1c(Cl)cc(O)cc1Cl)C(NCC)c1c(Cl)cc(O)cc1Cl` (racemic) [listing 1 of 2 here], the results for the “Change of body weight” value in the assay on Rattus norvegicus [2] and in the assay on Rattus norvegicus [11] were -2% and 0%, respectively. In addition, the “Change of tumor area” value is -24% in the assay with Rattus norvegicus [2] and 282% in the assay with Rattus norvegicus [11]. The No. of tumors is given as 34 with Rattus norvegicus [3] and 28 with Rattus norvegicus [9]. For the same molecule, the New tumors worked out at 15 with Rattus norvegicus [4] and 18 with Rattus norvegicus [14]. Further, the Static tumors in the assay listed under Rattus norvegicus [5] amounted to 21%; in the assay filed under Rattus norvegicus [15], 23%. Also, the figures for the Complete remission with Rattus norvegicus [6] and with Rattus norvegicus [12] were 14% and 35%, respectively. The figures for the Progressed tumors in the assay listed under Rattus norvegicus [7] and in the assay listed under Rattus norvegicus [16] were 16% and 54%, respectively. Further, the Partial remission in the assay filed under Rattus norvegicus [8] was found to be 26%; in the assay filed under Rattus norvegicus [13] it was 11%.

As to `CCNC(c1c(Cl)cc(O)cc1Cl)C(NCC)c1c(Cl)cc(O)cc1Cl` (racemic) [listing 2 of 2 here], in [1], the relative binding affinity (RBA) was determined as 2.1.

For `CNC(c1c(Cl)cc(O)cc1Cl)C(NC)c1c(Cl)cc(O)cc1Cl` (stereo in doubt), the relative binding affinity (RBA) in [1] came to 2.3.

Take `CCNC(c1c(Cl)cc(O)cc1Cl)C(NCC)c1c(Cl)cc(O)cc1Cl` (stereo in doubt) [listing 2 of 2 here]: in [1], the relative binding affinity (RBA) is 8.6.
